According to ChEMBL document CHEMBL3585293, “Design, antiviral and cytostatic properties of isoxazolidine-containing amonafide analogues” (Bioorg Med Chem, 2015):

How the values were obtained:
HeLa [1] = assay: Cytotoxicity against human HeLa cells assessed as reduction of cell survival after 48 hrs by MTT assay; assay type: functional, cell-based
K562 = assay: Cytotoxicity against human K562 cells assessed as reduction of cell survival after 48 hrs by MTT assay; assay type: functional, cell-based; conditions: K562, 48 h
[2] = Cytotoxicity against CRFK cells assessed cell viability by MTS assay; assay type: cell-based, Felis catus; conditions: cat
How it was run: (§1)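 Cells were exposed to a range of compound concentrations. Viability was measured by the colorimetric formazan-based MTS assay.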

Cytomegalovirus [3] = assay: Antiviral activity against Cytomegalovirus AD-169 infected in HEL cells assessed as reduction of virus-induced cytopathogenicity; assay type: functional, organism-based; conditions: Human betaherpesvirus 5, AD-169, HEL
Human alphaherpesvirus 1 [4] = assay: Antiviral activity against Herpes simplex virus 1 KOS infected in HEL cells assessed as reduction of virus-induced cytopathogenicity; assay type: functional, organism-based; conditions: Human alphaherpesvirus 1, KOS
Human alphaherpesvirus 3 [5] = assay: Antiviral activity against thymidine kinase-deficient Varicella-zoster virus infected in HEL cells assessed as reduction of virus-induced plaque formation; assay type: functional, organism-based; conditions: Human alphaherpesvirus 3, HEL
How it was run: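 Plaque-reduction assay in HEL cells. TK+ VZV strains were Oka and YS; TK- strains were 07-1 and YS-R. Virus input was 100 PFU, with graded compound concentrations. Plaques were counted once formation was complete in untreated infected controls. Two independent experiments were run.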

CCRF-CEM [6] = assay: Cytotoxicity against human CEM cells assessed as inhibition of cell proliferation; assay type: functional, cell-based
Cytomegalovirus [7] = assay: Antiviral activity against Cytomegalovirus Davis infected in HEL cells assessed as reduction of virus-induced cytopathogenicity; assay type: functional, organism-based; conditions: Human betaherpesvirus 5, Davis
HeLa [8] = assay: Cytotoxicity against human HeLa cells assessed as inhibition of cell proliferation; assay type: functional, cell-based
Human alphaherpesvirus 1 [9] = assay: Antiviral activity against thymidine kinase-deficient acyclovir-resistant Herpes simplex virus 1 KOS infected in HEL cells assessed as reduction of virus-induced cytopathogenicity; assay type: functional, organism-based; conditions: Human alphaherpesvirus 1, KOS
L1210 = assay: Cytotoxicity against mouse L1210 cells assessed as inhibition of cell proliferation; assay type: functional, cell-based
MDCK = assay: Cytotoxicity against MDCK cells assessed cell viability by MTS assay; assay type: cell-based, Canis lupus familiaris; conditions: dog; how it was run: as §1
Human alphaherpesvirus 3 [10] = assay: Antiviral activity against Varicella-zoster virus expressing thymidine kinase infected in HEL cells assessed as reduction of virus-induced plaque formation; assay type: functional, organism-based; conditions: Human alphaherpesvirus 3, HEL
How it was run: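 Plaque-reduction assay in HEL cells. TK+ VZV strains were Oka and YS; TK- strains were 07-1 and YS-R. Virus input was 100 PFU, with graded compound concentrations. Plaques were counted once formation was complete in untreated infected controls. […] Two independent experiments were run.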

Human alphaherpesvirus 2 = assay: Antiviral activity against Herpes simplex virus 2 G infected in HEL cells assessed as reduction of virus-induced cytopathogenicity; assay type: functional, organism-based; conditions: Human alphaherpesvirus 2, strain G
[11] = Cytotoxicity against HEL cells assessed as alternation of cell morphology by microscopic analysis; assay type: cell-based; conditions: human
CCRF-CEM [12] = assay: Potency index, ratio of 5-Fluorouracil IC50 to compound IC50 for human CEM cells; assay type: functional
Punta Toro virus = assay: Antiviral activity against Punta Toro virus infected in African green monkey Vero cells assessed as reduction of virus-induced cytopathogenicity; assay type: functional, organism-based
How it was run: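 Confluent Vero monolayers were infected with 100 CCID50 of virus and then incubated with a range of compound concentrations. Viral cytopathicity was scored once it was complete in untreated infected control cultures. […] Two independent experiments were run.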

Coxsackievirus B4 = assay: Antiviral activity against Coxsackievirus B4 infected in African green monkey Vero cells assessed as reduction of virus-induced cytopathogenicity; assay type: functional, organism-based; conditions: Enterovirus B
How it was run: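 Confluent Vero (Coxsackie B4) or HeLa (vesicular stomatitis virus) monolayers in 96-well plates were inoculated with 100 CCID50 virus or 20 PFU and incubated with varying compound concentrations. Cytopathicity was scored once complete in untreated infected controls. […] Two separate experiments were run.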

[13] = Cytotoxicity against African green monkey Vero cells assessed as alternation of cell morphology by microscopic analysis; assay type: cell-based; conditions: chlorocebus sabaeus
How it was run: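 Vero cells were exposed to graded compound concentrations. MCC is the lowest concentration producing a microscopically detectable change in cell morphology. Two experiments were run.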

Compound | IC50 (HeLa [1]) | IC50 (K562) | CC50 [2] | EC50 (Cytomegalovirus [3]) | EC50 (Human alphaherpesvirus 1 [4]) | EC50 (Human alphaherpesvirus 3 [5]) | IC50 (CCRF-CEM [6]) | EC50 (Cytomegalovirus [7]) | IC50 (HeLa [8]) | EC50 (Human alphaherpesvirus 1 [9]) | IC50 (L1210) | CC50 (MDCK) | EC50 (Human alphaherpesvirus 3 [10]) | EC50 (Human alphaherpesvirus 2) | MCC [11] | Ratio IC50 (CCRF-CEM [12]) | EC50 (Punta Toro virus) | EC50 (Coxsackievirus B4) | MCC [13]
CCOP(=O)(OCC)C1CC(c2ccc3ccccc3c2)ON1C (configuration not stated) | 50 µM | – | – | – | – | – | – | – | – | – | – | – | – | – | – | – | – | – | –
CCOP(=O)(OCC)C1CC(c2cccc3ccccc23)ON1C (configuration not stated) | – | 90 µM | – | – | – | – | – | – | – | – | – | – | – | – | – | – | – | – | –
CCOP(=O)(OCC)[C@@H]1C[C@H](C(=O)Nc2cc3c4c(cccc4c2)C(=O)N(CCN(C)C)C3=O)ON1C (racemic) | – | – | 62.2 µM | 37 µM | 50 µM | 20 µM | 6 µM | 37 µM | 3.3 µM | 50 µM | 2.9 µM | > 100 µM | ≥ 11 µM | 50 µM | ≥ 100 µM | – | – | – | –
CCOP(=O)(OCC)[C@@H]1C[C@@H](C(=O)Nc2cc3c4c(cccc4c2)C(=O)N(CCN(C)C)C3=O)ON1C (racemic) | – | – | 95.2 µM | 8.9 µM | 45 µM | 26 µM | 3.4 µM | 8.9 µM | 1.8 µM | 45 µM | 1.5 µM | 75.2 µM | 14 µM | – | ≥ 100 µM | 5 | – | – | –
CCOP(=O)(OCC)[C@@H]1C[C@H](C(=O)Nc2cc3c4c(cccc4c2)C(=O)N(CCN2CCCC2)C3=O)ON1C (racemic) | – | – | 89.1 µM | 45 µM | > 100 µM | > 20 µM | 12 µM | 45 µM | 3 µM | > 100 µM | 4.4 µM | > 100 µM | > 20 µM | 58 µM | ≥ 100 µM | – | – | – | –
CCOP(=O)(OCC)[C@@H]1C[C@@H](C(=O)Nc2cc3c4c(cccc4c2)C(=O)N(CCN2CCCC2)C3=O)ON1C (relative stereo) | – | – | > 100 µM | 8.9 µM | 45 µM | > 20 µM | 3.9 µM | 10.9 µM | 1.1 µM | 45 µM | 1.7 µM | 87.3 µM | > 20 µM | – | ≥ 100 µM | 5 | – | – | –
NC(=O)c1ncn([C@@H]2O[C@H](CO)[C@@H](O)[C@H]2O)n1 [RIBAVIRIN] | – | – | – | – | – | – | – | – | – | – | – | – | – | – | – | – | 112 µM | > 250 µM | > 250 µM
